The results in this text go back to ChEMBL document CHEMBL1155805 (J Med Chem, 2008).

Assay [1] deals with T1, 5-hydroxytryptamine receptor 1A (Rattus norvegicus, UniProt P19327).
T1 sequence (P19327 whole entry): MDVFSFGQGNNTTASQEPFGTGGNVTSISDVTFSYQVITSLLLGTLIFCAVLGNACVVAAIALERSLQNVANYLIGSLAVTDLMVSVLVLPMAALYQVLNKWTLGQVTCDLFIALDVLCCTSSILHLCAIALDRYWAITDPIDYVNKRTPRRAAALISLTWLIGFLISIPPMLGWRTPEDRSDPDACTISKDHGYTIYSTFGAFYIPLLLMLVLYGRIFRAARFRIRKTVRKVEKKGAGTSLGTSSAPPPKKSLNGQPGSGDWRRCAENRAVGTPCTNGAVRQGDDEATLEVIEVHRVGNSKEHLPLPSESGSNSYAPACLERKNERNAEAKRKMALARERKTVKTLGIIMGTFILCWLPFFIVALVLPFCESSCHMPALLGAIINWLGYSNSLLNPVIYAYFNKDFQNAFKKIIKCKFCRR
Kind of assay: Displacement of [3H]8-OH-DPAT from 5HT1A receptor in CRL:CD(SD)BR-COBS rat hippocampus. The class given is tissue-based. In a few lines:
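Rat hippocampus homogenized in 50 mM Tris·HCl pH 7.4, spun at 50000g, warmed 10 min at 37 °C, washed, then resuspended in 50 mM Tris·HCl pH 7.7 with 10 µM pargyline and 4 mM CaCl2. Incubation used 1 nM [3H]8-OH-DPAT for 30 min at 25 °C. Nonspecific binding was defined with 10 µM 5-HT. Separation was by filtration. Ki is the mean ± SD of three experiments.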
(In a radioligand displacement assay an active substance lowers the binding of a labelled ligand.)

Assay [2] in a line: Displacement of [3H]prazosin from adrenergic receptor alpha1 in CRL:CD(SD)BR-COBS rat brain cortex. In a few lines:
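Cortical membranes were washed (50000g, 10 min at 37 °C) and suspended in 50 mM Tris·HCl pH 7.7 with 10 µM pargyline and 0.1% ascorbic acid. Incubation used 0.2 nM [3H]prazosin for 30 min at 25 °C. Nonspecific binding was defined with 3 µM phentolamine. Filtration was used. Ki is the mean ± SD of three experiments.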

For assay [3], the species on record is Rattus norvegicus. Nature of the assay: Ratio of Ki for adrenergic receptor alpha1 to Ki for 5HT1A receptor in CRL:CD(SD)BR-COBS rat brain.
Assay [4] has as its target D(2) dopamine receptor (Rattus norvegicus, UniProt P61169). Kind of assay: Displacement of [3H]spiperone from dopamine D2 receptor in CRL:CD(SD)BR-COBS rat brain striatum.
For assay [5], the target named is D(1A) dopamine receptor (Rattus norvegicus, UniProt P18901). Nature of the assay: Displacement of [3H]SCH23390 from dopamine D1 receptor in CRL:CD(SD)BR-COBS rat brain striatum. In a few lines:
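Striatal membranes were washed (50000g spins, 10 min at 37 °C), then held in 50 mM Tris·HCl pH 7.4 with 10 µM pargyline, 120 mM NaCl, 5 mM KCl, 2 mM CaCl2, 1 mM MgCl2 and 0.1% ascorbic acid. Incubation used 0.4 nM [3H]SCH23390 for 15 min at 25 °C. Nonspecific binding was defined with 10 µM (-)-cis-flupentixol. Filtration was used. Ki is the mean ± SD of three experiments.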

Assay [6] addresses T1, 5-hydroxytryptamine receptor 1A. Kind of assay: Antagonist activity at 5HT1A receptor in CRL:CD(SD)BR-COBS rat hippocampus assessed as inhibition of 5-hydroxytryptamine-induced increase in [35S]GTPgammaS binding. The class given is functional, tissue-based. The method, boiled down: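 Hippocampal membranes (rat, 200 µg protein/sample) were prepared as for 5-HT1A binding. Antagonists were tested at several concentrations with 10 µM 5-HT: 20 min preincubation at 37 °C, then 45 min at 37 °C with 0.1 nM [35S]GTPγS. Nonspecific binding was set with 10 µM GTPγS, followed by filtration. IC50 was fitted and converted to Ki by Cheng–Prusoff. Mean ± SD of three experiments.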
On the technique in general: GTPγS resists hydrolysis and so accumulates on activated G proteins.

Assay [7] addresses 5-hydroxytryptamine receptor 2A (Rattus norvegicus, UniProt P14842). Kind of assay: Displacement of [3H]ketanserin from 5HT2A receptor in CRL:CD(SD)BR-COBS rat brain cortex. The method, boiled down: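 Cortex homogenate was washed, including 10 min at 37 °C, and resuspended in 50 mM Tris·HCl pH 7.7. Incubation used 0.35 nM [3H]ketanserin for 15 min at 37 °C. Nonspecific binding was defined with 1 µM methysergide. Filtration was used. Ki is the mean ± SD of three experiments.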

The target in assay [8] is T2, 5-hydroxytryptamine receptor 1A (Rattus norvegicus) (UniProt P19327).
T2 sequence (whole entry): T1 sequence (P19327 whole entry)
Kind of assay: Agonist activity at 5HT1A receptor in CRL:CD(SD)BR-COBS rat hippocampus assessed as increase in [35S]GTPgammaS binding relative to 5-hydroxytryptamine. The class given is functional, tissue-based. In a few lines:
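Rat hippocampal membranes (200 µg protein/sample), washed in 50 mM Tris·HCl and resuspended in pH 7.7 Tris with 10 µM pargyline and 4 mM CaCl2. Graded drug concentrations were applied, with 20 min preincubation at 37 °C, then 45 min at 37 °C with 0.1 nM [35S]GTPγS. Nonspecific binding was set with 10 µM GTPγS, followed by GF/B filtration. EC50 and Emax (vs 5-HT) came from curve fitting. Mean ± SD, three experiments.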

The target of assay [9] is T1, 5-hydroxytryptamine receptor 1A. Nature of the assay: Agonist activity at 5HT1A receptor in CRL:CD(SD)BR-COBS rat hippocampus assessed as increase in [35S]GTPgammaS binding. Type of assay: functional, tissue-based. The method, boiled down: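 Rat hippocampal membranes (200 µg protein/sample), washed in 50 mM Tris·HCl and resuspended in pH 7.7 Tris with 10 µM pargyline and 4 mM CaCl2. Graded drug concentrations were applied, with 20 min preincubation at 37 °C, then 45 min at 37 °C with 0.1 nM [35S]GTPγS. Nonspecific binding was set with 10 µM GTPγS, followed by GF/B filtration. Mean ± SD, three experiments.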

By Ki is commonly meant a dissociation constant, usually derived from enzyme kinetics or from competition with a known ligand. As a reminder, the Emax is the greatest response seen or fitted, relative to the assay's reference. What is called EC50 is the concentration at which the effect is half-maximal.

Chain of D(1A) dopamine receptor (P18901 whole entry): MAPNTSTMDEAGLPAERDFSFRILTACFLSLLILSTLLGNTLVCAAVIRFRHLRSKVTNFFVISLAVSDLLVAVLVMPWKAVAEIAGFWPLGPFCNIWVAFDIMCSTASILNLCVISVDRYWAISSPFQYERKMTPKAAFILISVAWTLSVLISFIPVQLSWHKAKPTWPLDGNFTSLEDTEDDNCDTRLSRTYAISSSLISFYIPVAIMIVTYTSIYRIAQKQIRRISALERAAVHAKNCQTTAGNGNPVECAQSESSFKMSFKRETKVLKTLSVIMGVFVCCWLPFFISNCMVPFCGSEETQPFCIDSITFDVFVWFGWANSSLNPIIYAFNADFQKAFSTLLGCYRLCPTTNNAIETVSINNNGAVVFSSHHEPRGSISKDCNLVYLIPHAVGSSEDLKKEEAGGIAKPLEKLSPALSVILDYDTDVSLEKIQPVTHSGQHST
Chain of D(2) dopamine receptor (P61169 whole entry): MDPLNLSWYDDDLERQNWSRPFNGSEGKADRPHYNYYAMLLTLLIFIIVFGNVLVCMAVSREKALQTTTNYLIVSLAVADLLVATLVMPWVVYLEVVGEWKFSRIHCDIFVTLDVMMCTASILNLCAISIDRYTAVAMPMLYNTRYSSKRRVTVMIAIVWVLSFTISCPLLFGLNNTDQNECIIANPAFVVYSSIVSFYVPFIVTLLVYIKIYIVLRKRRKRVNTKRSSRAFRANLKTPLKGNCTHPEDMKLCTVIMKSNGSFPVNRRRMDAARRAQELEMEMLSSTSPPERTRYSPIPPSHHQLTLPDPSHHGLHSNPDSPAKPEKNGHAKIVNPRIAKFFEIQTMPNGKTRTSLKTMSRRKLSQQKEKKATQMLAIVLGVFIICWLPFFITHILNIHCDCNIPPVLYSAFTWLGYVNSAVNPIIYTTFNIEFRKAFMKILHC
Chain of 5-hydroxytryptamine receptor 2A (P14842 whole entry): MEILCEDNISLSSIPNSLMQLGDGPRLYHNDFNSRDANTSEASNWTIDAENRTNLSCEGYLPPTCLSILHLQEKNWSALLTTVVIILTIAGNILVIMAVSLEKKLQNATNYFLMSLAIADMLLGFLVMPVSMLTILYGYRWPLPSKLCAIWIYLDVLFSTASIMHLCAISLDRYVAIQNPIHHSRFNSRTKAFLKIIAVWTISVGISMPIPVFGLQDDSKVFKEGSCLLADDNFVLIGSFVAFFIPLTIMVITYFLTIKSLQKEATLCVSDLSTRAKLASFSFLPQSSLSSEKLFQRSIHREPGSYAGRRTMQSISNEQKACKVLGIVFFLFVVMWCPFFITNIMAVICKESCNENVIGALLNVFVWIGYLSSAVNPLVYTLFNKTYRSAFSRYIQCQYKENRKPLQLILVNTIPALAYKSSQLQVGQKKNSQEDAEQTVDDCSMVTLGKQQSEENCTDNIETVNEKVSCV

For the molecule `O=[N+]([O-])c1ccccc1N1CCN(CCSc2nc3ccccc3s2)CC1`, the inhibitory constant (Ki) was 1700 nM in assay [1] and above 10000 nM in assay [2]. For the same molecule, in assay [3], the Ratio Ki is above 5.87.

Regarding `O=[N+]([O-])c1ccccc1N1CCN(CCCSc2nc3ccccc3o2)CC1`, the Ki in assay [1] stood at 14.1 nM; in assay [2], 127 nM. For the same molecule, the Ratio Ki in assay [3] was 9.

As for `COc1ccccc1N1CCN(CCCCCCSc2nc3ccccc3o2)CC1`, the Ki in assay [4] was 46.6 nM; in [5], 922 nM; in assay [6], 1.3 nM; in assay [1] it was 0.52 nM; in [2], 52.5 nM; in assay [7], 207 nM. Also, the Ratio Ki in assay [3] came to 101.

As for `O=[N+]([O-])c1ccccc1N1CCN(CCCSc2nc3ccccc3s2)CC1`, the figures for the Ki in assay [1] and in assay [2] were 9.6 nM and 249 nM, respectively. Further, in assay [3], the Ratio Ki is 26.

In the case of `COc1ccccc1N1CCN(CCSc2nc3ccccc3[nH]2)CC1`, the values for the Ki in [1] and in assay [2] were 33.1 nM and 240 nM, respectively. For the same molecule, in assay [3], the Ratio Ki was determined as 7.25.

Turning to `NCCc1c[nH]c2ccc(O)cc12`, in assay [8], the Emax turned out to be 100%.

In [2], `O=C1c2ccccc2S(=O)(=O)N1CCCCN1CCN(c2ncccn2)CC1` [IPSAPIRONE] showed a Ki of 200 nM. For the same molecule, in [3], the Ratio Ki is 36.

`COc1ccccc1N1CCN(CCSc2nc3ccccc3s2)CC1`: the Ki in assay [1] came to 31.2 nM; in assay [2], 207 nM. In addition, in assay [3], the Ratio Ki is 6.63.

In the case of `COc1ccccc1N1CCN(CCCSc2nc3ccccc3o2)CC1`, the Ki in [1] was determined as 0.55 nM; in [2] it was 21.5 nM. Further, the Ratio Ki in assay [3] turned out to be 39.

Take `O=[N+]([O-])c1ccccc1N1CCN(CCCSc2nc3ccccc3[nH]2)CC1`: the Ki in assay [1] was found to be 16.6 nM; in assay [2], 77.4 nM. In addition, in [3], the Ratio Ki turned out to be 4.66.

For `COc1ccccc1N1CCN(CCCSc2nc3ccccc3[nH]2)CC1`, the Ki was found to be 1 nM in assay [1] and 25.9 nM in [2]. Further, the Ratio Ki in assay [3] was found to be 26.

For `COc1ccccc1N1CCN(CCCSc2nc3cc(Cl)ccc3s2)CC1`, the inhibition constant Ki in [1] is 1 nM; in assay [2], 21.9 nM. The Ratio Ki in assay [3] was determined as 22.

As for `c1ccc(N2CCN(CCCSc3nc4ccccc4o3)CC2)nc1`, the Ki in assay [4] is 429 nM; in assay [5], above 10000 nM; in assay [1] it was 1.6 nM; in [2] it was 98 nM; in [7], 174 nM. The Ratio Ki in assay [3] was 61.

On to `O=[N+]([O-])c1ccccc1N1CCN(CCSc2nc3ccccc3[nH]2)CC1`, for which the Ki was determined as 95.2 nM in assay [1] and 457 nM in assay [2]. Further, the Ratio Ki in [3] was found to be 4.8.

`COc1ccccc1N1CCN(CCCSc2nc3ccccc3n2C)CC1`: the figures for the Ki in [1] and in assay [2] were 0.27 nM and 20 nM, respectively. In addition, in assay [3], the Ratio Ki amounted to 74.

Take `c1cnc(N2CCN(CCCSc3nc4ccccc4o3)CC2)nc1`: the results for the Ki in [1] and in assay [2] were 14.9 nM and 1650 nM, respectively. Moreover, the Ratio Ki in [3] is 111.

On to `COc1ccccc1N1CCN(CCCCSc2nc3ccccc3o2)CC1`, for which the Ki in assay [4] was determined as 37.3 nM; in assay [5] it was 1600 nM; in [6], 6.6 nM; in assay [1], 0.094 nM; in assay [2] it was 78 nM; in assay [7], 298 nM. Further, the Ratio Ki in assay [3] worked out at 830.

As for `COc1ccccc1N1CCN(CCCCCCSc2nc3ccccc3s2)CC1`, the Ki in assay [1] is 1.3 nM; in [2], 46 nM. In addition, the Ratio Ki in assay [3] was found to be 53.

Consider `O=[N+]([O-])c1ccccc1N1CCN(CCSc2nc3ccccc3o2)CC1`, for which the Ki is 326 nM in assay [1] and 1920 nM in [2]. Further, in assay [3], the Ratio Ki turned out to be 5.87.

Consider `COc1ccccc1N1CCN(CCSc2nc3ccccc3o2)CC1`, for which the Ki was found to be 67.2 nM in assay [1] and 276 nM in [2]. For the same molecule, in [3], the Ratio Ki was found to be 4.11.

In the case of `COc1ccccc1N1CCN(CCCCSc2nc3ccccc3s2)CC1`, the Ki is 58.3 nM in [4]; 2000 nM in assay [5]; 0.27 nM in [1]; 16.6 nM in assay [2]; 106 nM in assay [7]. In addition, the Ratio Ki in assay [3] was 61.

Regarding `CCc1cc2c(=O)n(N)c(SCCCN3CCN(c4ccccc4OC)CC3)nc2s1`, in [6], the Ki amounted to 7.4 nM.

As to `CCC1=CC2C(=O)N(N)C(SCCCN3CCN(c4ncccn4)CC3)=NC2S1` (stereo unspecified), the EC50 in [9] was 1210 nM. Also, the maximum response (Emax) in [8] was found to be 38%.

Consider `c1cnc(N2CCN(CCCSc3nc4ccccc4s3)CC2)nc1`, for which the Ki was 532 nM in assay [4]; above 10000 nM in assay [5]; 2.5 nM in assay [1]; 328 nM in assay [2]; 183 nM in assay [7]. The Ratio Ki in assay [3] amounted to 131.

Take `COc1ccccc1N1CCN(CCCSc2nc3ccccc3s2)CC1`: the Ki in assay [4] was determined as 25.8 nM; in assay [5], 1280 nM; in [6], 1.7 nM; in [1], 0.29 nM; in assay [2], 33.2 nM; in assay [7], 96.1 nM. Besides, the Ratio Ki in [3] was determined as 114.

Regarding `c1ccc(N2CCN(CCCSc3nc4ccccc4s3)CC2)nc1`, the Ki was 462 nM in assay [4]; 5630 nM in assay [5]; 0.78 nM in assay [1]; 77.7 nM in assay [2]; 78.8 nM in assay [7]. The EC50 in assay [9] was found to be 204 nM. Moreover, the Ratio Ki in assay [3] was found to be 100. In assay [8], the Emax was determined as 33%.

On to `COc1ccccc1N1CCN(CCCSc2nc3cc(Cl)ccc3o2)CC1`, for which the results for the Ki in [1] and in assay [2] were 0.88 nM and 46.7 nM, respectively. For the same molecule, the Ratio Ki in assay [3] was 53.
